Assay results from ChEMBL document CHEMBL4819015, “Design, synthesis, and biological evaluation of hederagenin derivatives with improved aqueous solubility and tumor resistance reversal activity” (Eur J Med Chem, 2021).
In brackets after ≈: the same amount, converted by molar mass.

Columns and labels:
[1] = molecular target: T1, ATP-dependent translocase ABCB1 (Homo sapiens, UniProt P08183); test: Reversal of P-glycoprotein mediated multidrug resistance in human KBV cells assessed as potentiation of paclitaxel-induced cytotoxicity by measuring cell survival rate at 10 uM measured after 72 hrs by MTT assay; type: cell-based
T1 sequence (P08183 whole entry): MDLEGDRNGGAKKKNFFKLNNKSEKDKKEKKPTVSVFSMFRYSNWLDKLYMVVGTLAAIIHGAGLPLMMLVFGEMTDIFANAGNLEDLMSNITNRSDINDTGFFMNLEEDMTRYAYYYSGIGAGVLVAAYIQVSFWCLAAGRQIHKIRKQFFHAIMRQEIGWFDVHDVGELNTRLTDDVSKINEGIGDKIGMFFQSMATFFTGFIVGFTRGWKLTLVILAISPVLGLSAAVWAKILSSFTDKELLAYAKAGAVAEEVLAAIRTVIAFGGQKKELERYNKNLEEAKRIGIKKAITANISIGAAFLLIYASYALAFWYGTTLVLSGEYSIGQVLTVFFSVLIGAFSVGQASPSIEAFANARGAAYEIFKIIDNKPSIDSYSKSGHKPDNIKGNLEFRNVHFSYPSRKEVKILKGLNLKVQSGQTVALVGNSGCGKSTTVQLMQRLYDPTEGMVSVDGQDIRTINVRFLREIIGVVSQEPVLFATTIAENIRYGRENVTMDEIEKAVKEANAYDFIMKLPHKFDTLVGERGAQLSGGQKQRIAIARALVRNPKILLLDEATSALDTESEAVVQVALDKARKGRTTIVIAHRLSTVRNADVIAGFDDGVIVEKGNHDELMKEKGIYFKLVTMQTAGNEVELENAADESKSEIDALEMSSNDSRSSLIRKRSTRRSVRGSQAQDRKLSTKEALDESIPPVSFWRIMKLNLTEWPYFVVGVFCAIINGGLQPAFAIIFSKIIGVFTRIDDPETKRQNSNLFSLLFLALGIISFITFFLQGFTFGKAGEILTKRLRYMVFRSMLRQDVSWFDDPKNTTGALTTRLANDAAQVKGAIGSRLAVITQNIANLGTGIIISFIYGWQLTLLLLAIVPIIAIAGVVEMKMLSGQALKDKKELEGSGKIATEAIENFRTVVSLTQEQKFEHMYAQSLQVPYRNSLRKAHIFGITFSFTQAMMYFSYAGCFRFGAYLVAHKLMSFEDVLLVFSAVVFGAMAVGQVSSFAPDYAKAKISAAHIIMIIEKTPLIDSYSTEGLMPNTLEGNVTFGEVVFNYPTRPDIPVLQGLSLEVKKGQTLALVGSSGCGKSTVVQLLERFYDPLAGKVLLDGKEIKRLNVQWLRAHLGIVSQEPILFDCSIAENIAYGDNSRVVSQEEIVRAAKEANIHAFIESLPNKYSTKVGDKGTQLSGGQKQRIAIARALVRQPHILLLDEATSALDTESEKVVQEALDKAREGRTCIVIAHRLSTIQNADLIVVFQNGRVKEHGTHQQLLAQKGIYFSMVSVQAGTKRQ
How it was run: (§1)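 KBV or MCF-7T cells were grown in DMEM with 10% heat-inactivated FCS, penicillin/streptomycin, 37 °C and 5% CO2, with periodic 10 nM paclitaxel to keep resistance; cells were used in exponential phase. Cells were exposed to test articles for 72 h, given MTT for about 2 h, the medium was removed and DMSO added. A570 gave the survival rate.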

[2] = Cytotoxicity against human KBV cells assessed as cell survival at 10 uM measured after 72 hrs by MTT assay; type: functional; settings: read-out: Activity; how it was run: as §1
[3] = Aqueous solubility of compound in deionized water at 37 degC measured by UV-vis spectrophotometry
[4] = Induction of apoptosis in human KBV cells assessed as accumulation of cells in Sub-G1 phase at 10 uM measured by flowcytometry method (reference value: 1.9%); type: functional
[5] = Stability of compound in presence of Porcine liver esterase assessed as residual activity at pH 7.4 measured after 4 hrs; type: ADME; settings: pig, read-out: Stabilty
How it was run: (§2)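 Compound in PBS pH 7.4 with porcine liver esterase, shaken at 37 °C. Aliquots were taken at set times, diluted 10-fold and centrifuged at 14,000 rpm for 5 min. Supernatants were run on C18 HPLC with isocratic 95% methanol/water (0.1% TFA) at 1 mL/min, UV 306 nm. Percent remaining is relative to the 0 h sample.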

[6] = Stability of compound in presence of Porcine liver esterase assessed as residual activity at pH 7.4 measured after 12 hrs; type: ADME; settings: pig, read-out: Stabilty; how it was run: as §2
[7] = Stability of compound in presence of Porcine liver esterase assessed as residual activity at pH 7.4 measured after 24 hrs; type: ADME; settings: pig, read-out: Stabilty; how it was run: as §2
[8] = molecular target: T1, ATP-dependent translocase ABCB1; test: Inhibition of P-glycoprotein mediated Rhodamine-123 efflux in human KBV cells assessed as Rhodamine-123 accumulation measured after 2 hrs by flowcytometry; type: cell-based; settings: dose 5-10 µM
How it was run: (§3)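 KBV or MCF-7T cells were pretreated with or without compound for 2 h, then loaded with rhodamine 123 for 30 min. Cells were harvested and washed three times in PBS. Flow cytometry of 10,000 cells gave mean fluorescence intensity; mean ± SD, n = 3.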

[9] = molecular target: T1, ATP-dependent translocase ABCB1; test: Inhibition of P-glycoprotein mediated Rhodamine-123 efflux in human MCF-7T cells assessed as Rhodamine-123 accumulation measured after 2 hrs by flowcytometry; type: cell-based; settings: dose 5-10 µM; how it was run: as §3
[10] = molecular target: T1, ATP-dependent translocase ABCB1; test: Inhibition of P-glycoprotein mediated Flutax1 efflux in human KBV cells assessed as Flutax1 accumulation at 5 uM […] by flowcytometry; type: cell-based
[11] = molecular target: T1, ATP-dependent translocase ABCB1; test: Inhibition of P-glycoprotein mediated Flutax1 efflux in human KBV cells assessed as Flutax1 accumulation at 10 uM measured after 2 hrs by flowcytometry; type: cell-based; settings: mcf-t, in the assay text read “human MCF-7T cells” for “human KBV cells”
[12] = molecular target: T1, ATP-dependent translocase ABCB1; test: Reversal of P-glycoprotein mediated multidrug resistance in human KBV cells assessed as paclitaxel-mediated apoptosis by measuring accumulation of cells in Sub-G1 phase in at 5 uM measured by flowcytometry method (Rvb (paclitaxel)= 2.1%); type: cell-based
[13] = molecular target: T1, ATP-dependent translocase ABCB1; test: Reversal of P-glycoprotein mediated multidrug resistance in human KBV cells assessed as paclitaxel-mediated apoptosis by measuring accumulation of cells in Sub-G1 phase in at 10 uM measured by flowcytometry method (Rvb (paclitaxel)= 2.1%); type: cell-based
[14] = Cytotoxicity against human MCF-T cells assessed as cell survival measured after 72 hrs by MTT assay; type: functional, cell-based; how it was run: as §1
[15] = Cytotoxicity against human KBV cells assessed as cell survival measured after 72 hrs by MTT assay; type: functional, cell-based; how it was run: as §1
[16] = Antiproliferative activity against human KBV cells in presence of 100 nM Paclitaxel; type: functional, cell-based; how it was run: as §1
[17] = Antitumour activity against human KBV cells xenografted in nude mouse assessed as paclitaxel-mediated tumour growth inhibition at 10 mg/kg; type: functional; settings: read-out: TGI

SMILES	cell survival rate [1]	viability at 10 µM [2]	also measured
CC1(C)CC[C@]2(C(=O)OCc3ccccc3)CC[C@]3(C)C(C(=O)C[C@@H]4[C@@]5(C)Cc6nccnc6[C@@](C)(CO)[C@@H]5CC[C@]43C)[C@@H]2C1 (some centres undefined)	20.77%	129%	–
CC1(C)CC[C@]2(C(=O)OCc3ccccc3)CC[C@]3(C)C(=CC[C@@H]4[C@@]5(C)Cc6nccnc6[C@@](C)(COC(=O)CCC(=O)OCCOCCOCCO)[C@@H]5CC[C@]43C)[C@@H]2C1	43.54%	82.5%	solubility ([3]; pH 7.4): Soluble
CC1(C)CC[C@]2(C(=O)O)CC[C@]3(C)C(=CC[C@@H]4[C@@]5(C)Cc6cn[nH]c6[C@@](C)(CO)[C@@H]5CC[C@]43C)[C@@H]2C1	99.31%	109%	–
Cc1nc2c(s1)C[C@@]1(C)[C@@H](CC[C@]3(C)[C@@H]1CC=C1[C@@H]4CC(C)(C)CC[C@]4(C(=O)O)CC[C@]13C)[C@]2(C)CO	61.78%	96%	–
CC1(C)CC[C@]2(C(=O)OCC(=O)OCCOCCOCCO)CC[C@]3(C)C(=CC[C@@H]4[C@@]5(C)Cc6nccnc6[C@@](C)(CO)[C@@H]5CC[C@]43C)[C@@H]2C1	28.76%	80.5%	–
Cc1nc2c(s1)C[C@@]1(C)[C@@H](CC[C@]3(C)[C@@H]1CC=C1[C@@H]4CC(C)(C)CC[C@]4(C(=O)OCc4ccccc4)CC[C@]13C)[C@]2(C)CO	27.85%	98.6%	–
CN1CCN(C(=O)[C@]23CCC(C)(C)C[C@H]2C2=CC[C@@H]4[C@@]5(C)Cc6nccnc6[C@@](C)(CO)[C@@H]5CC[C@@]4(C)[C@]2(C)CC3)CC1	23.51%	124%	–
CC1(C)CC[C@]2(C(=O)OCc3ccccc3)CC[C@]3(C)C(=CC[C@@H]4[C@@]5(C)Cc6nccnc6[C@@](C)(COC(=O)CCC(=O)OCCOCCOCCOCCO)[C@@H]5CC[C@]43C)[C@@H]2C1	11.97%	90.3%	Activity [4]: 2.4%; remaining at 4 h [5]: 98.3%; remaining at 12 h [6]: 81.8%; remaining at 24 h [7]: 78.9%; Activity [8]: Dose-Dependent Effect; Activity [9]: Dose-Dependent Effect; Activity [10]: Active; Activity [11]: Active; Activity [12]: 20.7%; Activity [13]: 48.9%; solubility ([3]; pH 7.4, read-out: solubility): 21.6 µg/mL (≈ 24.7 µM)
CC1(C)CC[C@]2(C(=O)OCc3ccccc3)CC[C@]3(C)C(=CC[C@@H]4[C@@]5(C)Cc6nccnc6[C@@](C)(COC(=O)CCC(=O)OCCOCCOCCOCCOCCOCCOCCOCCOCCO)[C@@H]5CC[C@]43C)[C@@H]2C1	15.38%	70.6%	solubility ([3]; pH 7.4, read-out: solubility): 546 µg/mL (≈ 500 µM)
CC1(C)CC[C@]2(C(=O)OCc3ccccc3)CC[C@]3(C)C(=CC[C@@H]4[C@@]5(C)Cc6nccnc6[C@@](C)(COC(=O)CCC(=O)OCCOCCOCCOCCOCCOCCOCCOCCOCCOCCOCCOCCOCCO)[C@@H]5CC[C@]43C)[C@@H]2C1.CO	15.93%	69.7%	solubility ([3]; pH 7.4, read-out: solubility): 789 µg/mL
CC1(C)CC[C@]2(C(=O)N3CCOCC3)CC[C@]3(C)C(=CC[C@@H]4[C@@]5(C)Cc6nccnc6[C@@](C)(CO)[C@@H]5CC[C@]43C)[C@@H]2C1	16.37%	110%	–
CN(C)CCCOC(=O)[C@]12CCC(C)(C)C[C@H]1C1=CC[C@@H]3[C@@]4(C)Cc5nccnc5[C@@](C)(CO)[C@@H]4CC[C@@]3(C)[C@]1(C)CC2	12.65%	67.5%	–
COc1ccc(CCN(C)CCCC(C#N)(c2ccc(OC)c(OC)c2)C(C)C)cc1OC (centres undefined)	–	–	Activity [4]: 2.4%; Activity [12]: 40.6%
CC[C@]1(O)C[C@H]2CN(CCc3c([nH]c4ccccc34)[C@@](C(=O)OC)(c3cc4c(cc3OC)N(C=O)[C@H]3[C@@](O)(C(=O)OC)[C@H](OC(C)=O)[C@]5(CC)C=CCN6CC[C@]43[C@@H]65)C2)C1 [VINCRISTINE]	–	–	IC50 [14]: 9.45 nM
CC(=O)O[C@H]1C(=O)[C@@]2(C)[C@H]([C@H](OC(=O)c3ccccc3)[C@]3(O)C[C@H](OC(=O)[C@H](O)[C@@H](NC(=O)c4ccccc4)c4ccccc4)C(C)=C1C3(C)C)[C@]1(OC(C)=O)CO[C@@H]1C[C@@H]2O [PACLITAXEL]	103.48%	–	Activity [4]: 2.1%; IC50 [15]: 778 nM
CC1(C)CC[C@]2(C(=O)OCC(=O)OCCOCCO)CC[C@]3(C)C(=CC[C@@H]4[C@@]5(C)Cc6nccnc6[C@@](C)(CO)[C@@H]5CC[C@]43C)[C@@H]2C1	26.15%	81.7%	–
CCN1CCN(C(=O)[C@]23CCC(C)(C)C[C@H]2C2=CC[C@@H]4[C@@]5(C)Cc6nccnc6[C@@](C)(CO)[C@@H]5CC[C@@]4(C)[C@]2(C)CC3)CC1	16.67%	120%	–
CC1(C)CC[C@]2(C(=O)O)CC[C@]3(C)C(=CC[C@@H]4[C@@]5(C)CC[C@H](O)[C@@](C)(CO)[C@@H]5CC[C@]43C)[C@@H]2C1 [HEDERAGENIN]	107.17%	–	–
CC1(C)CC[C@]2(C(=O)OCc3ccccc3)CC[C@]3(C)C(=CC[C@@H]4[C@@]5(C)Cc6cn[nH]c6[C@@](C)(CO)[C@@H]5CC[C@]43C)[C@@H]2C1	21.95%	83.1%	–
CC1(C)CC[C@]2(C(=O)OCc3ccccc3)CC[C@]3(C)C(=CC[C@@H]4[C@@]5(C)Cc6nccnc6[C@@](C)(CO)[C@@H]5CC[C@]43C)[C@@H]2C1	18.17%	–	Activity [4]: 2.3%; Activity [12]: 15.6%; Activity [13]: 25.4%; IC50 [16]: 2.39 nM; inhibition in vivo at 10 mg/kg [17]: 41.9%; solubility ([3]; pH 7.4, read-out: solubility): 1.2 µg/mL (≈ 2.01 µM)
CC1(C)CC[C@]2(C(=O)OCC(=O)OCCOCCOCCOCCOCCOCCOCCOCCOCCOCCOCCOCCOCCO)CC[C@]3(C)C(=CC[C@@H]4[C@@]5(C)Cc6nccnc6[C@@](C)(CO)[C@@H]5CC[C@]43C)[C@@H]2C1	39.13%	73.3%	–
CC1(C)CC[C@]2(C(=O)OCC(=O)OCCOCCOCCOCCOCCOCCOCCOCCOCCO)CC[C@]3(C)C(=CC[C@@H]4[C@@]5(C)Cc6nccnc6[C@@](C)(CO)[C@@H]5CC[C@]43C)[C@@H]2C1	25.16%	76%	–
CC1(C)CC[C@]2(C(=O)OCc3ccccc3)CC[C@]3(C)C(=CC[C@@H]4[C@@]5(C)Cc6nccnc6[C@@](C)(COC(=O)CCC(=O)OCCOCCO)[C@@H]5CC[C@]43C)[C@@H]2C1	79.47%	72.7%	solubility ([3]; pH 7.4): Soluble
CC1(C)CC[C@]2(C(=O)OCC(=O)OCCOCCOCCOCCO)CC[C@]3(C)C(=CC[C@@H]4[C@@]5(C)Cc6nccnc6[C@@](C)(CO)[C@@H]5CC[C@]43C)[C@@H]2C1	25.88%	75.4%	–
CC1(C)CC[C@]2(C(=O)N3CCCCC3)CC[C@]3(C)C(=CC[C@@H]4[C@@]5(C)Cc6nccnc6[C@@](C)(CO)[C@@H]5CC[C@]43C)[C@@H]2C1	25.27%	59.4%	–
